Data from ChEMBL document CHEMBL1255544, “Synthesis and evaluation of novel chloropyrrole molecules designed by molecular hybridization of common pharmacophores as potential antimicrobial agents” (2010).
In brackets after ≈: the same amount, converted by molar mass. Activity calls are given as the source filed them. The calls are words filed in the database; no cut-off is given here.

Tests used:
[1] = test system: Staphylococcus aureus; test: Antimicrobial activity against Staphylococcus aureus ATCC 25923 after 24 hrs by disk diffusion method; assay type: functional
How it was run: (§1)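 Zone of inhibition by disc diffusion against E. coli ATCC-25922, S. aureus ATCC-25923, P. aeruginosa ATCC-27853 and recultured Klebsiella pneumoniae.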

[2] = test system: Klebsiella pneumoniae; test: Antimicrobial activity against Klebsiella pneumoniae at 100 ug/ml after 24 hrs by broth dilution method; assay type: functional, organism-based
[3] = test system: Pseudomonas aeruginosa; test: Antimicrobial activity against Pseudomonas aeruginosa ATCC 27853 after 24 hrs by broth dilution method; assay type: functional; conditions: ATCC 27853, 24 h
How it was run: (§2)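 MIC by broth dilution: the lowest concentration (highest dilution) that arrested bacterial or fungal growth. Strains were E. coli ATCC-25922, S. aureus ATCC-25923, P. aeruginosa ATCC-27853 and C. albicans.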

[4] = test system: Escherichia coli; test: Antimicrobial activity against Escherichia coli ATCC […] after 24 hrs by broth dilution method; assay type: functional; how it was run: as §2
[5] = test system: Candida albicans; test: Antimicrobial activity against Candida albicans after 48 hrs by agar dilution method; assay type: functional
How it was run: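 Candida albicans tested by agar dilution, with compounds in DMSO.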

[6] = test system: Escherichia coli; test: Antimicrobial activity against Escherichia coli ATCC […] after 24 hrs by disk diffusion method; assay type: functional; how it was run: as §1
[7] = test system: Staphylococcus aureus; test: Antimicrobial activity against Staphylococcus aureus ATCC 25923 after 24 hrs by broth dilution method; assay type: functional; conditions: ATCC 25923, 24 h; how it was run: as §2
[8] = test system: Candida albicans; test: Antimicrobial activity against Candida albicans after 48 hrs by broth dilution method; assay type: functional; how it was run: as §2
[9] = test system: Pseudomonas aeruginosa; test: Antimicrobial activity against Pseudomonas aeruginosa ATCC 27853 after 24 hrs by disk diffusion method; assay type: functional; how it was run: as §1
[10] = test system: Klebsiella pneumoniae; test: Antimicrobial activity against Klebsiella pneumoniae after 24 hrs by disk diffusion method; assay type: functional; how it was run: as §1

| SMILES | diameter of the inhibition zone (DIZ) [1] [mm] | Activity [2] | MIC [3] [µg/mL] | MIC [4] [µg/mL] | diameter of the inhibition zone (DIZ) [5] [mm] | diameter of the inhibition zone (DIZ) [6] [mm] | MIC [7] [µg/mL] | MIC [8] [µg/mL] | diameter of the inhibition zone (DIZ) [9] [mm] | diameter of the inhibition zone (DIZ) [10] [mm] |
| --- | --- | --- | --- | --- | --- | --- | --- | --- | --- | --- |
| COc1ccc(/C=N/NC(=O)c2cc(Cl)c[nH]2)cc1 | 18 | inactive | 100 (≈ 360 µM) | 12.5 (≈ 45 µM) | 15 | 10 | 12.5 (≈ 45 µM) | 25 (≈ 90 µM) | 14 |  |
| O=C(/C=C/c1ccccc1O)c1cc(Cl)c[nH]1 | 16 | inactive | 25 (≈ 101 µM) | 25 (≈ 101 µM) | 15 | 10 | 12.5 (≈ 50.5 µM) | 50 (≈ 202 µM) | 18 |  |
| COc1ccc(/C=N/NC(=O)c2cc(Cl)c[nH]2)cc1OC | 20 | inactive | 100 (≈ 325 µM) | 12.5 (≈ 40.6 µM) | 20 | 12 | 12.5 (≈ 40.6 µM) | 25 (≈ 81.2 µM) | 16 |  |
| O=C(N/N=C/c1ccc(Cl)cc1)c1cc(Cl)c(Cl)[nH]1 | 24 |  | 25 (≈ 79 µM) | 3.12 (≈ 9.87 µM) | 20 | 22 | 1.56 (≈ 4.93 µM) | 12.5 (≈ 39.5 µM) | 16 | 20 |
| O=C(N/N=C/c1ccccc1)c1cc(Cl)c[nH]1 | 17 | inactive | 100 (≈ 404 µM) | 12.5 (≈ 50.5 µM) | 20 | 14 | 12.5 (≈ 50.5 µM) | 25 (≈ 101 µM) | 14 |  |
| COc1ccc(/C=C/C(=O)c2cc(Cl)c[nH]2)cc1 | 18 | inactive | 25 (≈ 95.5 µM) | 12.5 (≈ 47.8 µM) | 12 | 16 | 12.5 (≈ 47.8 µM) | 50 (≈ 191 µM) | 15 |  |
| COc1ccc(OC)c(/C=N/NC(=O)c2cc(Cl)c[nH]2)c1 | 20 | inactive | 100 (≈ 325 µM) | 12.5 (≈ 40.6 µM) | 13 | 15 | 6.25 (≈ 20.3 µM) | 25 (≈ 81.2 µM) | 15 |  |
| O=C(/C=C/c1ccco1)c1cc(Cl)c[nH]1 | 22 | inactive | 25 (≈ 113 µM) | 12.5 (≈ 56.4 µM) | 18 | 20 | 12.5 (≈ 56.4 µM) | 50 (≈ 226 µM) | 17 |  |
| C[C@@H]1[C@H](O)[C@@H](C)/C=C/C=C/C=C/C=C/C=C/C=C/C=C/[C@H](O[C@@H]2O[C@H](C)[C@@H](O)[C@H](N)[C@@H]2O)C[C@@H]2O[C@](O)(C[C@@H](O)C[C@@H](O)[C@H](O)CC[C@@H](O)C[C@@H](O)CC(=O)O[C@H]1C)C[C@H](O)[C@H]2C(=O)O [AMPHOTERICIN B] |  |  |  |  | 25 |  |  | 1.56 (≈ 1.69 µM) |  |  |
| COc1ccc(/C=C/C(=O)c2cc(Cl)c(Cl)[nH]2)cc1OC | 24 |  | 25 (≈ 76.6 µM) | 6.25 (≈ 19.2 µM) | 18 | 15 | 3.12 (≈ 9.58 µM) | 50 (≈ 153 µM) | 17 | 18 |
| O=C(N/N=C/c1ccccc1)c1cc(Cl)c(Cl)[nH]1 | 16 |  | 50 (≈ 177 µM) | 12.5 (≈ 44.3 µM) | 23 | 11 | 3.12 (≈ 11.1 µM) | 12.5 (≈ 44.3 µM) | 18 | 17 |
| CN(C)c1ccc(/C=N/NC(=O)c2cc(Cl)c[nH]2)cc1 | 10 | inactive | 100 (≈ 344 µM) | 12.5 (≈ 43 µM) | 18 | 17 | 12.5 (≈ 43 µM) | 25 (≈ 86 µM) | 14 |  |
| O=C(N/N=C/c1ccco1)c1cc(Cl)c[nH]1 | 24 | inactive | 100 (≈ 421 µM) | 25 (≈ 105 µM) | 21 | 23 | 25 (≈ 105 µM) | 25 (≈ 105 µM) | 15 |  |
| COc1ccc(OC)c(/C=C/C(=O)c2cc(Cl)c[nH]2)c1 | 19 | inactive | 100 (≈ 343 µM) | 12.5 (≈ 42.8 µM) | 16 | 18 | 12.5 (≈ 42.8 µM) | 50 (≈ 171 µM) | 15 |  |
| O=C(N/N=C/c1ccccc1O)c1cc(Cl)c[nH]1 | 17 | inactive | 100 (≈ 379 µM) | 6.25 (≈ 23.7 µM) | 18 | 20 | 6.25 (≈ 23.7 µM) | 25 (≈ 94.8 µM) | 14 |  |
| O=C(/C=C/c1ccc(Cl)cc1)c1cc(Cl)c[nH]1 | 16 | inactive | 100 (≈ 376 µM) | 25 (≈ 93.9 µM) | 13 | 12 | 12.5 (≈ 47 µM) | 50 (≈ 188 µM) | 16 |  |
| COc1ccc(/C=C/C(=O)c2cc(Cl)c[nH]2)cc1OC | 13 | inactive | 100 (≈ 343 µM) | 12.5 (≈ 42.8 µM) | 12 | 16 | 12.5 (≈ 42.8 µM) | 50 (≈ 171 µM) | 14 |  |
| O=C(N/N=C/c1ccc(Cl)cc1)c1cc(Cl)c[nH]1 | 26 | inactive | 100 (≈ 354 µM) | 12.5 (≈ 44.3 µM) | 17 | 16 | 3.12 (≈ 11.1 µM) | 25 (≈ 88.6 µM) | 15 |  |
| O=C(N/N=C/c1c(O)cccc1O)c1cc(Cl)c[nH]1 | 24 | inactive | 50 (≈ 179 µM) | 6.25 (≈ 22.3 µM) | 18 | 21 | 3.12 (≈ 11.2 µM) | 25 (≈ 89.4 µM) | 14 |  |
